Reference: ChEMBL document CHEMBL4689842, “EUbOPEN Chemogenomics Library wave 1” (2021)

Legend:
[1] = test system: U2OS; assay: Incucyte cell viability with U2OS; format: toxicity, cell-based; settings: human, 10 µM, compound concentration 10 uM; also: filed as whole numbers so only -1 and 0 and 1 occur
[2] = test system: U2OS; assay: Multiplex assay against U2OS; format: toxicity, cell-based; settings: human
How it was run: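 Four dyes were applied at seeding to live cells: Hoechst33342, BioTracker Green Microtubule Cytoskeleton Dye, MitoTracker Red and Annexin V Alexa Fluor 680. Imaging after compound addition used a CQ1 microscope at 37°C and 5% CO2. CellPathfinder machine-learning gating then sorted cells into Hoechst high-intensity objects or normal cells, normal cells into healthy, pyknosed or fragmented nuclei, and pyknosed cells into mitotic or apoptotic, with tubulin, mitochondrial-mass and membrane-permeability phenotypes given as per cents of healthy-nucleus cells.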

[3] = 12 h, 1 µM, compound concentration 1 uM, replicate 1
[4] = 12 h, 1 µM, compound concentration 1 uM, replicate 2
[5] = 12 h, 10 µM, compound concentration 10 uM, replicate 1
[6] = 12 h, 10 µM, compound concentration 10 uM, replicate 2
[7] = 24 h, 1 µM, compound concentration 1 uM, replicate 1
[8] = 24 h, 1 µM, compound concentration 1 uM, replicate 2
[9] = 24 h, 10 µM, compound concentration 10 uM, replicate 1
[10] = 24 h, 10 µM, compound concentration 10 uM, replicate 2
[11] = 48 h, 1 µM, compound concentration 1 uM, replicate 1
[12] = 48 h, 1 µM, compound concentration 1 uM, replicate 2
[13] = 48 h, 10 µM, compound concentration 10 uM, replicate 1
[14] = 48 h, 10 µM, compound concentration 10 uM, replicate 2

Cc1ccc(S(=O)(=O)NC2c3ccccc3Oc3ccccc32)cc1
Growth Rate ([1]; 0 h, replicate number 1, timepoint 0 hours): 0 | Growth Rate ([1]; 18 h, replicate number 2, timepoint 18 hours): 1 | Growth Rate ([1]; 24 h, replicate number 1, timepoint 24 hours): 1 | Growth Rate ([1]; 24 h, replicate number 2, timepoint 24 hours): 0 | Population Apoptotic (%) [2, 3]: 47% | Population Fragmented Nuclei (%) [2, 3]: 11% | Population Healthy Nuclei (%) [2, 3]: 77% | Population Hoechst High Intensity Objects (%) [2, 3]: 5% | Population Membrane Permeable-Phenotype (%) [2, 3]: 6% | Population Mitochondria Different-Phenotype (%) [2, 3]: 5% | Population Mitotic Cells (%) [2, 3]: 52% | Population Normal (%) [2, 3]: 94% | Population Pyknosed Nuclei (%) [2, 3]: 10% | Population Tubulin-Different-Phenotype (%) [2, 3]: 5% | Total Cell Count [2, 3]: 216 | Population Apoptotic (%) [2, 4]: 0% | Population Fragmented Nuclei (%) [2, 4]: 10% | Population Healthy Nuclei (%) [2, 4]: 76% | Population Hoechst High Intensity Objects (%) [2, 4]: 4% | Population Membrane Permeable-Phenotype (%) [2, 4]: 0% | Population Mitochondria Different-Phenotype (%) [2, 4]: 16% | Population Mitotic Cells (%) [2, 4]: 100% | Population Normal (%) [2, 4]: 95% | Population Pyknosed Nuclei (%) [2, 4]: 12% | Population Tubulin-Different-Phenotype (%) [2, 4]: 2% | Total Cell Count [2, 4]: 49 | Population Apoptotic (%) [2, 5]: 71% | Population Fragmented Nuclei (%) [2, 5]: 84% | Population Healthy Nuclei (%) [2, 5]: 12% | Population Hoechst High Intensity Objects (%) [2, 5]: 7% | Population Membrane Permeable-Phenotype (%) [2, 5]: 71% | Population Mitochondria Different-Phenotype (%) [2, 5]: 28% | Population Mitotic Cells (%) [2, 5]: 28% | Population Normal (%) [2, 5]: 92% | Population Pyknosed Nuclei (%) [2, 5]: 2% | Population Tubulin-Different-Phenotype (%) [2, 5]: 68% | Total Cell Count [2, 5]: 507 | Population Apoptotic (%) [2, 6]: 95% | Population Fragmented Nuclei (%) [2, 6]: 42% | Population Healthy Nuclei (%) [2, 6]: 34% | Population Hoechst High Intensity Objects (%) [2, 6]: 6% | Population Membrane Permeable-Phenotype (%) [2, 6]: 44% | Population Mitochondria Different-Phenotype (%) [2, 6]: 0% | Population Mitotic Cells (%) [2, 6]: 4% | Population Normal (%) [2, 6]: 93% | Population Pyknosed Nuclei (%) [2, 6]: 23% | Population Tubulin-Different-Phenotype (%) [2, 6]: 50% | Total Cell Count [2, 6]: 106 | Population Apoptotic (%) [2, 7]: 59% | Population Fragmented Nuclei (%) [2, 7]: 57% | Population Healthy Nuclei (%) [2, 7]: 25% | Population Hoechst High Intensity Objects (%) [2, 7]: 0% | Population Membrane Permeable-Phenotype (%) [2, 7]: 11% | Population Mitochondria Different-Phenotype (%) [2, 7]: 17% | Population Mitotic Cells (%) [2, 7]: 40% | Population Normal (%) [2, 7]: 100% | Population Pyknosed Nuclei (%) [2, 7]: 16% | Population Tubulin-Different-Phenotype (%) [2, 7]: 5% | Total Cell Count [2, 7]: 132 | Population Apoptotic (%) [2, 8]: 25% | Population Fragmented Nuclei (%) [2, 8]: 5% | Population Healthy Nuclei (%) [2, 8]: 88% | Population Hoechst High Intensity Objects (%) [2, 8]: 7% | Population Membrane Permeable-Phenotype (%) [2, 8]: 7% | Population Mitochondria Different-Phenotype (%) [2, 8]: 15% | Population Mitotic Cells (%) [2, 8]: 75% | Population Normal (%) [2, 8]: 92% | Population Pyknosed Nuclei (%) [2, 8]: 6% | Population Tubulin-Different-Phenotype (%) [2, 8]: 13% | Total Cell Count [2, 8]: 65 | Population Apoptotic (%) [2, 9]: 71% | Population Fragmented Nuclei (%) [2, 9]: 69% | Population Healthy Nuclei (%) [2, 9]: 27% | Population Hoechst High Intensity Objects (%) [2, 9]: 6% | Population Membrane Permeable-Phenotype (%) [2, 9]: 34% | Population Mitochondria Different-Phenotype (%) [2, 9]: 18% | Population Mitotic Cells (%) [2, 9]: 28% | Population Normal (%) [2, 9]: 93% | Population Pyknosed Nuclei (%) [2, 9]: 2% | Population Tubulin-Different-Phenotype (%) [2, 9]: 19% | Total Cell Count [2, 9]: 321 | Population Apoptotic (%) [2, 10]: 100% | Population Fragmented Nuclei (%) [2, 10]: 10% | Population Healthy Nuclei (%) [2, 10]: 68% | Population Hoechst High Intensity Objects (%) [2, 10]: 4% | Population Membrane Permeable-Phenotype (%) [2, 10]: 20% | Population Mitochondria Different-Phenotype (%) [2, 10]: 14% | Population Mitotic Cells (%) [2, 10]: 0% | Population Normal (%) [2, 10]: 95% | Population Pyknosed Nuclei (%) [2, 10]: 21% | Population Tubulin-Different-Phenotype (%) [2, 10]: 43% | Total Cell Count [2, 10]: 84 | Population Apoptotic (%) [2, 11]: 50% | Population Fragmented Nuclei (%) [2, 11]: 8% | Population Healthy Nuclei (%) [2, 11]: 85% | Population Membrane Permeable-Phenotype (%) [2, 11]: 0% | Population Mitochondria Different-Phenotype (%) [2, 11]: 7% | Population Mitotic Cells (%) [2, 11]: 50% | Population Pyknosed Nuclei (%) [2, 11]: 6% | Population Tubulin-Different-Phenotype (%) [2, 11]: 3% | Total Cell Count [2, 11]: 429 | Population Apoptotic (%) [2, 12]: 25% | Population Fragmented Nuclei (%) [2, 12]: 5% | Population Healthy Nuclei (%) [2, 12]: 90% | Population Hoechst High Intensity Objects (%) [2, 12]: 2% | Population Membrane Permeable-Phenotype (%) [2, 12]: 10% | Population Mitochondria Different-Phenotype (%) [2, 12]: 18% | Population Mitotic Cells (%) [2, 12]: 75% | Population Normal (%) [2, 12]: 97% | Population Pyknosed Nuclei (%) [2, 12]: 4% | Population Tubulin-Different-Phenotype (%) [2, 12]: 10% | Total Cell Count [2, 12]: 93 | Population Apoptotic (%) [2, 13]: 44% | Population Fragmented Nuclei (%) [2, 13]: 11% | Population Healthy Nuclei (%) [2, 13]: 82% | Population Hoechst High Intensity Objects (%) [2, 13]: 3% | Population Membrane Permeable-Phenotype (%) [2, 13]: 3% | Population Mitochondria Different-Phenotype (%) [2, 13]: 12% | Population Mitotic Cells (%) [2, 13]: 55% | Population Normal (%) [2, 13]: 96% | Population Pyknosed Nuclei (%) [2, 13]: 6% | Population Tubulin-Different-Phenotype (%) [2, 13]: 12% | Total Cell Count [2, 13]: 155 | Population Apoptotic (%) [2, 14]: 75% | Population Fragmented Nuclei (%) [2, 14]: 7% | Population Healthy Nuclei (%) [2, 14]: 84% | Population Hoechst High Intensity Objects (%) [2, 14]: 4% | Population Membrane Permeable-Phenotype (%) [2, 14]: 17% | Population Mitochondria Different-Phenotype (%) [2, 14]: 14% | Population Mitotic Cells (%) [2, 14]: 25% | Population Normal (%) [2, 14]: 95% | Population Pyknosed Nuclei (%) [2, 14]: 7% | Population Tubulin-Different-Phenotype (%) [2, 14]: 37% | Total Cell Count [2, 14]: 109
